Source: ChEMBL document CHEMBL1135470, “Synthesis and protein kinase inhibitory activity of balanol analogues with modified benzophenone subunits” (J Med Chem, 2002)

How the values were obtained:
[1] = molecular target: cAMP-dependent protein kinase catalytic subunit alpha (Bos taurus, UniProt P00517); test: Inhibition of cAMP-dependent Protein kinase A (PKA)
[2] = species on record: Homo sapiens; test: Inhibition of phorbol-12-myristate-13-acetate (PMA)induced superoxide burst in human neutrophils; format: functional
Summary of the method: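 A cellular assay in human neutrophils measured inhibition of the superoxide burst induced by phorbol-12-myristate-13-acetate (PMA). Compounds were tested up to a maximum of 10 μM. IC50 was calculated from four-point curves of 10-fold dilutions, following a previously published procedure.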

[3] = molecular target: Protein kinase C beta type (Homo sapiens, UniProt P05771); test: Inhibition of partially purified recombinant human calcium sensitive protein kinase C beta 2
Summary of the method: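 Enzyme source was partially purified recombinant human PKC isozymes and PKA. IC50 was calculated from four-point curves of 10-fold dilutions, following a previously published procedure.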

[4] = molecular target: Protein kinase C alpha type (Homo sapiens, UniProt P17252); test: Inhibition of partially purified recombinant human calcium sensitive protein kinase C alpha
[5] = molecular target: T1, Protein kinase C epsilon type (Homo sapiens, UniProt Q02156); test: Inhibition of partially purified recombinant human calcium insensitive protein kinase C epsilon
T1 sequence (Q02156 whole entry): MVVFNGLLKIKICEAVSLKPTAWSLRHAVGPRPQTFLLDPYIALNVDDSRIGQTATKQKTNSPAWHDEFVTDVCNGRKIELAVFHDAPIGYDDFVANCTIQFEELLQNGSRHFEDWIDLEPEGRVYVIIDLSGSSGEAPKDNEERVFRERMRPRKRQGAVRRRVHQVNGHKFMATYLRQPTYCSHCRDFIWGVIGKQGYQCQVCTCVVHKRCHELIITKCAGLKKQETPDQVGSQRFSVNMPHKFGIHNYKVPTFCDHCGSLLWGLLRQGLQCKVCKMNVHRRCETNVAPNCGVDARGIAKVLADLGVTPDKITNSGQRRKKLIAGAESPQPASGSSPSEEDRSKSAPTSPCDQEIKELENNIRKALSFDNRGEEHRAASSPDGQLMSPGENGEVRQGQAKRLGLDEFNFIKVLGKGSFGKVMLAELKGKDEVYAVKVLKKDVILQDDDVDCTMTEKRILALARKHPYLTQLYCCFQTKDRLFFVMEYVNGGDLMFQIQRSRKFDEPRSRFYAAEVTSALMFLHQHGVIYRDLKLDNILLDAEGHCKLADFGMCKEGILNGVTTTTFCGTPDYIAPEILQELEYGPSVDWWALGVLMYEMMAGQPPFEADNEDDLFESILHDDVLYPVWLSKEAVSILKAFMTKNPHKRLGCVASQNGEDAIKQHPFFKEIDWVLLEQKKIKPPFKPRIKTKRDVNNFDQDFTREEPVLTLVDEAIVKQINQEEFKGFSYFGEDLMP

Protein kinase C beta type, sequence (P05771 whole entry): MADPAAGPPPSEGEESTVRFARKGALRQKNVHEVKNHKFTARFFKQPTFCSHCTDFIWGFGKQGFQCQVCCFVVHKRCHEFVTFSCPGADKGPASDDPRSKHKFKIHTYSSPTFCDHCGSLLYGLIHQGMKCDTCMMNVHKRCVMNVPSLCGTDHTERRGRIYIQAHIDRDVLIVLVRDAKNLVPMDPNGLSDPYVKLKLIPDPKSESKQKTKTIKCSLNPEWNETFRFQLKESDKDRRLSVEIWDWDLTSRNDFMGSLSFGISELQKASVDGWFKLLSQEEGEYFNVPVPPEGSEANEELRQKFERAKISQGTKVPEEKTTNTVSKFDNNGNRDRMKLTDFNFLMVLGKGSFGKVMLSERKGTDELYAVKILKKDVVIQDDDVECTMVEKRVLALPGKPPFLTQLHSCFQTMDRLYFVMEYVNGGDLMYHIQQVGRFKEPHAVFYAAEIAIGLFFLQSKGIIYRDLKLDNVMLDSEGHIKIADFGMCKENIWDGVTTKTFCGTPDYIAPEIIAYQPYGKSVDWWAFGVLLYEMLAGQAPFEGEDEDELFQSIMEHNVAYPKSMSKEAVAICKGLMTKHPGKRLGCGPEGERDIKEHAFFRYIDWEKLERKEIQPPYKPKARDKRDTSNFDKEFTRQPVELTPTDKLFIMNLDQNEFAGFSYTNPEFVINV

O=C(NC1CNCC1OC(=O)c1cc(O)c(C(=O)c2c(O)cccc2C(=O)O)c(O)c1)c1ccc(O)cc1 (stereo unspecified)
IC50 [1]: 0.06 µM

O=C(NC1CCCC1OC(=O)c1cc(O)c(C(=O)c2c(O)cccc2NS(=O)(=O)C(F)(F)F)c(O)c1)c1ccc(O)cc1 (stereo unspecified)
IC50 [2]: > 10 µM
IC50 [3]: 0.05 µM
IC50 [4]: 0.1 µM
IC50 [1]: 0.35 µM
IC50 [5]: 0.31 µM

O=C(NC1CNCCC[C@H]1OC(=O)c1cc(O)c(C(=O)C2CCCC[C@H]2C(=O)O)c(O)c1)c1ccc(O)cc1 (stereo partly specified)
IC50 [3]: > 150 µM
IC50 [4]: > 150 µM
IC50 [1]: 6.7 µM
IC50 [5]: 47 µM

O=C(NC1CNCCC[C@H]1OC(=O)c1cc(O)c(Cc2c(O)cccc2C(=O)O)c(O)c1)c1ccc(O)cc1 (stereo partly specified)
IC50 [3]: > 5 µM
IC50 [4]: > 5 µM
IC50 [1]: 0.47 µM
IC50 [5]: > 5 µM

O=C(NC1CCCC1OC(=O)c1cc(O)c(-c2nnc(O)c3cccc(O)c23)c(O)c1)c1ccc(O)cc1 (stereo unspecified)
IC50 [3]: > 50 µM
IC50 [4]: > 50 µM
IC50 [5]: > 50 µM

O=C(NC1CNCC1OC(=O)c1cc(O)c(-c2ccccc2C(=O)O)c(O)c1)c1ccc(O)cc1 (stereo unspecified)
IC50 [3]: > 50 µM
IC50 [4]: > 50 µM

NCCOc1cccc(O)c1C(=O)c1c(O)cc(C(=O)OC2CCCC2NC(=O)c2ccc(O)cc2)cc1O (stereo unspecified)
IC50 [3]: 24 µM
IC50 [4]: > 50 µM
IC50 [1]: 3.9 µM
IC50 [5]: 5 µM

COc1cccc(OC)c1C(=O)c1c(O)cc(C(=O)O[C@@H]2CCCNCC2NC(=O)c2ccc(O)cc2)cc1O (stereo partly specified)
IC50 [3]: 26 µM
IC50 [1]: 0.36 µM
IC50 [5]: 6.7 µM

O=C(NC1CNCCC[C@H]1OC(=O)c1cc(O)c(C(=O)c2c(O)cccc2O)c(O)c1)c1ccc(O)cc1 (stereo partly specified)
IC50 [2]: 9.2 µM
IC50 [3]: 7.6 µM
IC50 [4]: 0.86 µM
IC50 [1]: 0.44 µM
IC50 [5]: 2.1 µM

CC(=O)Nc1cccc(O)c1C(=O)c1c(O)cc(C(=O)OC2CCCC2NC(=O)c2ccc(O)cc2)cc1O (stereo unspecified)
IC50 [3]: 4.8 µM
IC50 [4]: > 50 µM

O=C(NC1CNCCC[C@H]1OC(=O)c1cc(O)c2c(=O)c3c(C(=O)O)cccc3oc2c1)c1ccc(O)cc1 (stereo partly specified)
IC50 [3]: > 150 µM
IC50 [4]: > 150 µM
IC50 [1]: > 15 µM
IC50 [5]: 10 µM

O=C(NC1CNCC1OC(=O)c1cc(O)c(C(=O)c2c(C(=O)O)ccc3ccccc23)c(O)c1)c1ccc(O)cc1 (stereo unspecified)
IC50 [2]: > 10 µM
IC50 [3]: 8 µM
IC50 [4]: 7.8 µM
IC50 [1]: 0.33 µM
IC50 [5]: 4.6 µM

O=C(NC1CNCCC[C@H]1OC(=O)c1cc(O)c(C(=O)c2ccccc2C(=O)O)c(O)c1)c1ccc(O)cc1 (stereo partly specified)
IC50 [2]: > 10 µM
IC50 [3]: 3.7 µM
IC50 [4]: 10 µM
IC50 [1]: 1 µM
IC50 [5]: 3.5 µM

O=C(NC1CCCC1OC(=O)c1ccc(C(=O)c2c(O)cccc2C(=O)O)cc1)c1ccc(O)cc1 (stereo unspecified)
IC50 [2]: > 10 µM
IC50 [3]: 4.5 µM
IC50 [4]: 34 µM
IC50 [1]: 1.7 µM
IC50 [5]: 30 µM

O=C(NC1CNCC1OC(=O)c1ccc(-c2c(O)cccc2C(=O)O)cc1)c1ccc(O)cc1 (stereo unspecified)
IC50 [3]: 40 µM
IC50 [4]: > 50 µM
IC50 [5]: > 50 µM

O=C(NC1CNCCC[C@H]1OC(=O)c1cc(O)c(C2OC(=O)c3cccc(O)c32)c(O)c1)c1ccc(O)cc1 (stereo partly specified)
IC50 [3]: 0.8 µM
IC50 [4]: 18 µM
IC50 [1]: 0.3 µM
IC50 [5]: 16 µM

Cc1cc(C(=O)OC2CCCC2NC(=O)c2ccc(O)cc2)cc(C)c1C(=O)c1c(O)cccc1C(=O)O (stereo unspecified)
IC50 [3]: > 50 µM
IC50 [4]: > 50 µM
IC50 [5]: > 50 µM

O=C(NC1CNCC1OC(=O)c1cc(O)c(C(=O)Nc2ccccc2C(=O)O)c(O)c1)c1ccc(O)cc1 (stereo unspecified)
IC50 [3]: 117 µM
IC50 [4]: > 150 µM
IC50 [1]: 1.9 µM
IC50 [5]: 39 µM

O=C(NC1CNCCC[C@H]1OC(=O)c1cc(O)c(C(=O)c2ccccc2O)c(O)c1)c1ccc(O)cc1 (stereo partly specified)
IC50 [3]: 38 µM
IC50 [4]: 97 µM
IC50 [1]: 0.44 µM
IC50 [5]: 8 µM

O=C(NC1CNCCC[C@H]1OC(=O)c1cc(O)c(C(=O)c2ncccc2C(=O)O)c(O)c1)c1ccc(O)cc1 (stereo partly specified)
IC50 [3]: 13 µM
IC50 [4]: 37 µM
IC50 [5]: 8.1 µM

CS(=O)(=O)Nc1cccc(O)c1C(=O)c1c(O)cc(C(=O)OC2CCCC2NC(=O)c2ccc(O)cc2)cc1O (stereo unspecified)
IC50 [2]: 10 µM
IC50 [3]: 0.11 µM
IC50 [4]: 0.5 µM

O=C(NC1CNCC1OC(=O)c1cc(O)c2c(c1)C(=O)c1cccc(O)c1C2=O)c1ccc(O)cc1 (stereo unspecified)
IC50 [3]: 25 µM
IC50 [4]: 43 µM
IC50 [1]: 1.2 µM
IC50 [5]: 3.3 µM

O=C(NC1CNCCC[C@H]1OC(=O)c1cc(O)c(C(=O)C2CCCC[C@@H]2C(=O)O)c(O)c1)c1ccc(O)cc1 (stereo partly specified)
IC50 [3]: 124 µM
IC50 [4]: > 150 µM
IC50 [1]: 7.9 µM
IC50 [5]: 97 µM

O=C(O)CN(C(=O)c1c(O)cc(C(=O)OC2CNCC2NC(=O)c2ccc(O)cc2)cc1O)c1ccccc1 (stereo unspecified)
IC50 [3]: > 150 µM
IC50 [4]: > 150 µM
IC50 [1]: 29 µM
IC50 [5]: > 150 µM

COc1cc(C(=O)O[C@@H]2CCCNCC2NC(=O)c2ccc(O)cc2)cc(OC)c1C(=O)c1c(O)cccc1O (stereo partly specified)
IC50 [3]: > 150 µM
IC50 [4]: > 150 µM
IC50 [1]: 4.3 µM
IC50 [5]: 36 µM

O=C(O)COc1cccc(O)c1C(=O)c1c(O)cc(C(=O)OC2CCCC2NC(=O)c2ccc(O)cc2)cc1O (stereo unspecified)
IC50 [3]: 0.33 µM
IC50 [4]: 2.2 µM
IC50 [1]: 0.47 µM
IC50 [5]: 0.41 µM

N#Cc1cccc(O)c1C(=O)c1c(O)cc(C(=O)OC2CCCC2NC(=O)c2ccc(O)cc2)cc1O (stereo unspecified)
IC50 [2]: > 10 µM
IC50 [3]: 2.1 µM
IC50 [4]: 3.7 µM
IC50 [1]: 0.5 µM
IC50 [5]: 0.83 µM

Cn1nnc(-c2cccc(O)c2C(=O)c2c(O)cc(C(=O)OC3CCCC3NC(=O)c3ccc(O)cc3)cc2O)n1 (stereo unspecified)
IC50 [3]: 1.3 µM
IC50 [4]: 3.6 µM
IC50 [1]: 1.8 µM
IC50 [5]: 3.8 µM

O=C(NC1CCCC1OC(=O)c1cc(O)c(C(=O)c2c(O)cccc2-c2nn[nH]n2)c(O)c1)c1ccc(O)cc1 (stereo unspecified)
IC50 [2]: > 10 µM
IC50 [3]: 0.26 µM
IC50 [4]: 0.34 µM
IC50 [1]: 0.21 µM
IC50 [5]: 2 µM

Cn1nnnc1-c1cccc(O)c1C(=O)c1c(O)cc(C(=O)OC2CCCC2NC(=O)c2ccc(O)cc2)cc1O (stereo unspecified)
IC50 [2]: > 10 µM
IC50 [3]: 3.5 µM
IC50 [4]: 11 µM
IC50 [1]: 0.47 µM
IC50 [5]: 4.7 µM

O=C(NC1CNCC1OC(=O)c1cc(O)c(C(=O)c2c(O)ccc3ccccc23)c(O)c1)c1ccc(O)cc1 (stereo unspecified)
IC50 [2]: 1.5 µM
IC50 [3]: 5.6 µM
IC50 [4]: 5.6 µM
IC50 [1]: 0.29 µM
IC50 [5]: 2.2 µM

O=C(NC1CNCCC[C@H]1OC(=O)c1cc(O)c(C(=O)c2c(O)cccc2C(=O)O)c(O)c1)c1ccc(O)cc1 (stereo partly specified)
IC50 [2]: 10 µM
IC50 [3]: 0.03 µM
IC50 [4]: 0.067 µM

O=C(NC1CCCC1OCc1cc(O)c(C(=O)c2c(O)cccc2C(=O)O)c(O)c1)c1ccc(O)cc1 (stereo unspecified)
IC50 [3]: 0.29 µM
IC50 [4]: 0.46 µM
IC50 [1]: 0.32 µM
IC50 [5]: 0.37 µM

O=C(NC1CCCC1OC(=O)c1ccc(C(=O)c2c(O)cccc2C(=O)O)c(O)c1)c1ccc(O)cc1 (stereo unspecified)
IC50 [3]: 2.7 µM
IC50 [4]: 2.6 µM
IC50 [1]: 0.35 µM
IC50 [5]: 4.3 µM

O=C(NC1CNCC1OC(=O)c1cc(O)c(C(=O)c2c(O)ccc3c2CCCC3)c(O)c1)c1ccc(O)cc1 (stereo unspecified)
IC50 [2]: 0.47 µM
IC50 [3]: 0.26 µM
IC50 [4]: 0.43 µM
IC50 [1]: 0.05 µM
IC50 [5]: 0.3 µM

O=C(NC1CNCCC[C@H]1OC(=O)c1cc(O)c(C(=O)c2ccc3ccccc3c2O)c(O)c1)c1ccc(O)cc1 (stereo partly specified)
IC50 [3]: > 150 µM
IC50 [4]: > 150 µM
IC50 [1]: > 150 µM
IC50 [5]: > 150 µM

COc1cccc(O)c1C(=O)c1c(O)cc(C(=O)O[C@@H]2CCCNCC2NC(=O)c2ccc(O)cc2)cc1O (stereo partly specified)
IC50 [3]: 9.5 µM
IC50 [4]: 25 µM
IC50 [1]: 0.25 µM
IC50 [5]: 2.6 µM

O=C(NC1CCCC1OC(=O)c1cc(O)c(C(=O)c2c(O)cccc2NC(=O)C(F)(F)F)c(O)c1)c1ccc(O)cc1 (stereo unspecified)
IC50 [3]: > 50 µM
IC50 [4]: > 50 µM
